Experiment [1] deals with HL-60. The experiment is described as follows: Induction of apoptosis in human HL-60 cells assessed as cleavage of caspase-9 at 0.5 to 8 uM after 24 hrs Western blot analysis. Type of experiment: functional, cell-based. The settings on record: dose 0.5-8 µM. An outline of the steps:
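HL-60 cells were treated for 24 h at the indicated concentrations, then analysed by Western blot. Blots were probed for cleavage of PARP and caspase-3, -8 and -9. Ac-H3, Ac-α-tubulin and β-actin were also detected, with β-actin as the loading reference.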

Experiment [2] deals with T1, Protein deacetylase HDAC6 (Homo sapiens) (UniProt Q9UBN7).
T1 sequence (whole entry): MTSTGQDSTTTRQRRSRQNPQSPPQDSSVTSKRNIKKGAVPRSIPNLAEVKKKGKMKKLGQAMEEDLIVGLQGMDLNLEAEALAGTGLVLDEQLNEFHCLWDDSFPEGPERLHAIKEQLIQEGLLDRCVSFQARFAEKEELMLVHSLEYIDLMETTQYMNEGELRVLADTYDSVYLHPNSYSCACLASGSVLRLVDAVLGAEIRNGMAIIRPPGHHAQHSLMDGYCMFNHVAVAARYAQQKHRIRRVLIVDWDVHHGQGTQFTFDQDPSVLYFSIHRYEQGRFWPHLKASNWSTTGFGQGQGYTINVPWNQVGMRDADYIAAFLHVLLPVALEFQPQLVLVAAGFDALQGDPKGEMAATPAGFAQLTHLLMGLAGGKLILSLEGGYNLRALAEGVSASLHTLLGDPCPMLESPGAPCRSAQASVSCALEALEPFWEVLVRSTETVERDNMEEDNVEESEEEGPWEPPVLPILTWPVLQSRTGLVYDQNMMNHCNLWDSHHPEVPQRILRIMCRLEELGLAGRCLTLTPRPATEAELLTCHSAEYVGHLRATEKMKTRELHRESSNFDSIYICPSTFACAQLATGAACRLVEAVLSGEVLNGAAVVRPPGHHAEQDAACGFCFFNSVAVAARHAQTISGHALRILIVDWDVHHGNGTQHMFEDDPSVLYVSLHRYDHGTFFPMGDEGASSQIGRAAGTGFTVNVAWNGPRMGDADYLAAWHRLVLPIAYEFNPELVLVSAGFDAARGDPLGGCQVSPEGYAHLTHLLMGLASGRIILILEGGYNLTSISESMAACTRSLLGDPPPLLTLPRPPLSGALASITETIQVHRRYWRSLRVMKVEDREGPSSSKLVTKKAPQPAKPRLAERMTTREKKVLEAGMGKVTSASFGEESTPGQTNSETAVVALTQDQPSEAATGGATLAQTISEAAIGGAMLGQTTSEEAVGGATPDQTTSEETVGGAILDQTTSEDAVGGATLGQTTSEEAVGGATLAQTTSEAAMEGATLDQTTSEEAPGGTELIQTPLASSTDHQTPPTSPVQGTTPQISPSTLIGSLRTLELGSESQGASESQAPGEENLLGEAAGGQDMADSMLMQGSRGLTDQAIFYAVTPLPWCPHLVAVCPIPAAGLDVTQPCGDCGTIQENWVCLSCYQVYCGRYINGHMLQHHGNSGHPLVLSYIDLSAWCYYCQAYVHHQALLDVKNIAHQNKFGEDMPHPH
The experiment in a line: Inhibition of HDAC6 in human HL-60 cells assessed as increase in acetylated alpha tubulin level at 0.5 to 8 uM after 24 hrs by Western blot analysis. The format is cell-based. The settings on record: dose 0.5-8 µM. An outline of the steps: (§1)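 Compound given to HL-60 cells for 24 h at the stated concentrations, then lysed. Acetyl-histone H3 and acetyl-α-tubulin levels were read by Western blot, with total H3, α-tubulin or β-actin as references.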
(In western blotting, separated proteins are transferred to a membrane and probed.)

For experiment [3], the target named is Histone deacetylase 1 (Homo sapiens, UniProt Q13547). The experiment is described as follows: Inhibition of HDAC1 in human HL-60 cells assessed as increase in Ac-H3 level at 0.5 to 8 uM incubated for 24 hrs by Western blot analysis. The format is cell-based. The conditions noted are these: dose 0.5-8 µM. An outline of the steps: as §1
Experiment [4] addresses Histone deacetylase 3 (Homo sapiens) (UniProt O15379). The experiment in a line: Inhibition of HDAC3 in human HL-60 cells assessed as increase in Ac-H3 level at 0.5 to 8 uM incubated for 24 hrs by Western blot analysis. The conditions noted are these: dose 0.5-8 µM. The format is cell-based. An outline of the steps: as §1
Experiment [5] deals with HL-60. The experiment in a line: Induction of apoptosis in human HL-60 cells assessed as late apoptotic cells at 4 uM incubated for 24 hrs by propidium iodide and annexin-V FITC staining based FACS analysis (reference value: 4.2 %). The format is functional. For orientation: Flow cytometry measures light scatter and fluorescence of single cells or particles in a stream.

Experiment [6] deals with HL-60. The experiment is described as follows: Induction of apoptosis in human HL-60 cells assessed as viable cells at 4 uM incubated for 24 hrs by propidium iodide and annexin-V FITC staining based FACS analysis (reference value: 92.05 %). The settings on record: read-out: Activity. Type of experiment: functional.
Experiment [7] has as its system HL-60. The experiment is described as follows: Induction of apoptosis in human HL-60 cells assessed as early apoptotic cells at 8 uM incubated for 24 hrs by propidium iodide and annexin-V FITC staining based FACS analysis (reference value: 2.9 %). Type of experiment: functional.
Experiment [8] in a line: Antitumor activity against mouse LL/2 cells inoculated in C57BL/6J mouse assessed as reduction of tumor weight at 100 mg/kg, ip administered for 12 days and measured at day 14 (reference value: 1.2 +/- 0.3 g). The format is functional, Lewis lung carcinoma. The conditions noted are these: time 12 day.
The test system of experiment [9] is HL-60. The experiment is described as follows: Induction of apoptosis in human HL-60 cells assessed as early apoptotic cells at 2 uM incubated for 24 hrs by propidium iodide and annexin-V FITC staining based FACS analysis (reference value: 2.9 %). Type of experiment: functional.
Experiment [10] has as its system HL-60. The experiment is described as follows: Induction of apoptosis in human HL-60 cells assessed as late apoptotic cells at 2 uM incubated for 24 hrs by propidium iodide and annexin-V FITC staining based FACS analysis (reference value: 4.2 %). Type of experiment: functional.
The subject of experiment [11] is HL-60. The experiment is described as follows: Induction of apoptosis in human HL60 cells assessed as viable cells at 2 uM incubated for 24 hrs by propidium iodide and annexin-V FITC staining based FACS analysis (reference value: 92.05 %). Type of experiment: functional. The conditions noted are these: read-out: Activity.
Experiment [12] deals with HL-60. The experiment is described as follows: Induction of apoptosis in human HL60 cells assessed as necrotic cells at 4 uM incubated for 24 hrs by propidium iodide and annexin-V FITC staining based FACS analysis (reference value: 0.5 %). Type of experiment: functional.
Experiment [13] deals with HL-60. The experiment is described as follows: Induction of apoptosis in human HL-60 cells assessed as early apoptotic cells at 4 uM incubated for 24 hrs by propidium iodide and annexin-V FITC staining based FACS analysis (reference value: 2.9 %). Type of experiment: functional.
The test system of experiment [14] is HL-60. The experiment is described as follows: Induction of apoptosis in human HL-60 cells assessed as late apoptotic cells at 2 uM incubated for 24 hrs by propidium iodide and annexin-V FITC staining based FACS analysis (reference value: 4.8 %). The format is functional.
The test system of experiment [15] is HL-60. The experiment is described as follows: Induction of apoptosis in human HL-60 cells assessed as early apoptotic cells at 2 uM incubated for 24 hrs by propidium iodide and annexin-V FITC staining based FACS analysis (reference value: 2.8 %). The format is functional.
Experiment [16] concerns HL-60. The experiment in a line: Induction of apoptosis in human HL-60 cells assessed as late apoptotic cells at 1 uM incubated for 24 hrs by propidium iodide and annexin-V FITC staining based FACS analysis (reference value: 4.8 %). Type of experiment: functional.
Experiment [17] relates to HL-60. The experiment is described as follows: Induction of apoptosis in human HL-60 cells assessed as necrotic cells at 2 uM incubated for 24 hrs by propidium iodide and annexin-V FITC staining based FACS analysis (reference value: 0.3 %). The format is functional.
Experiment [18] concerns HL-60. The experiment in a line: Induction of apoptosis in human HL-60 cells assessed as necrotic cells at 1 uM incubated for 24 hrs by propidium iodide and annexin-V FITC staining based FACS analysis (reference value: 0.5 %). Type of experiment: functional.

The structures appear in SMILES notation. Active and inactive are the calls of the source. No cut-off for these calls is given here.

Sequence of Histone deacetylase 3 (Homo sapiens) (O15379 whole entry): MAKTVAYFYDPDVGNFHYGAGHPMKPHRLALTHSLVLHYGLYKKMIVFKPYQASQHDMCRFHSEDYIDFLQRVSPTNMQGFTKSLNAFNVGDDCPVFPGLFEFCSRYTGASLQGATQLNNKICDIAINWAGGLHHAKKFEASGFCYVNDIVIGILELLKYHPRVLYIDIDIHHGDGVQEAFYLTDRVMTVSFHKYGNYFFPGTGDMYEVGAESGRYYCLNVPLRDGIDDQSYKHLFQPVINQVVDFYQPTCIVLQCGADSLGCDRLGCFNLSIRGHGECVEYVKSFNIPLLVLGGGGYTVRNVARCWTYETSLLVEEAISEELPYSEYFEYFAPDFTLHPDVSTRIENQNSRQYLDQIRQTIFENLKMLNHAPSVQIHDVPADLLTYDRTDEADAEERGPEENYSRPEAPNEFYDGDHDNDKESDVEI
Sequence of Histone deacetylase 1 (Q13547 whole entry): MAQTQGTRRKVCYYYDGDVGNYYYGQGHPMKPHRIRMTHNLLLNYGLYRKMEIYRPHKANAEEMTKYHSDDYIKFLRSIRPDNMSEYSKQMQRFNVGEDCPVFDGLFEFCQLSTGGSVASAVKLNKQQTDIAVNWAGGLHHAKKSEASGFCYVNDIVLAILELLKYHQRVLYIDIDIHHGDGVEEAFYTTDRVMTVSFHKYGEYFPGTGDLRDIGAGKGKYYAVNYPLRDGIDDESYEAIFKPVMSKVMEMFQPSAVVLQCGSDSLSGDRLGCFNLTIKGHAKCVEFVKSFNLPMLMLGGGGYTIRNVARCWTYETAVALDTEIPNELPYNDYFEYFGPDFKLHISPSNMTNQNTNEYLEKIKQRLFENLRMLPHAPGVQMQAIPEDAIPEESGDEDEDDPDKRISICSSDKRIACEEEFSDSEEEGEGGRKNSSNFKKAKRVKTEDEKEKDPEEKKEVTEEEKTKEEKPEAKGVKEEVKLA

For `O=C(NCCS)/C(Cc1ccc(O)c(Br)c1)=N/O`, the result in experiment [1] was Active. For the same compound, the inhibition entry in experiment [2] was “inactive”. For the same compound, the inhibition result in experiment [3] and in experiment [4] was “Active” in each case. Further, the Activity in experiment [5] worked out at 4.7%; in [7] it was 3.3%; in experiment [8], 0.5 g; in [9] it was 2.4%; in experiment [10], 3.7%; in experiment [12], 0.3%. Moreover, the Activity in experiment [13] is 1.6%. Also, in experiment [6], the viability at 4 µM turned out to be 93.3%. Besides, the viability at 2 µM in experiment [11] was 93.6%.
Consider `O=C(CCNC(=O)/C(Cc1ccc(O)c(Br)c1)=N/O)NO`, for which the Activity in [14] is reported as 21.9%; in experiment [15], 7.3%; in experiment [16] it was 12.6%; in experiment [17] it was 0.8%.
As to `O=C(NCCSSCCNC(=O)/C(Cc1ccc(O)c(Br)c1)=N/O)/C(Cc1ccc(O)c(Br)c1)=N/O` [PSAMMAPLIN A], the outcome in [1] was Active. In experiment [2], the inhibition result is “inactive”. For the same compound, the inhibition entry in experiment [3] and in experiment [4] was “Active” each time. Moreover, the Activity in experiment [18] amounted to 0.8%; in experiment [5] it was 26.7%; in [9] it was 4.1%; in experiment [10], 24.9%; in experiment [12] it was 3.7%; in experiment [13], 3.4%. For the same compound, in experiment [6], the viability at 4 µM was 66.2%. In addition, in [11], the viability at 2 µM was determined as 67.1%.

The record behind these values is ChEMBL document CHEMBL4673384, “Studying Histone Deacetylase Inhibition and Apoptosis Induction of Psammaplin A Monomers with Modified Thiol Group” (ACS Med Chem Lett, 2021).
